# Measurements published in ChEMBL document CHEMBL1138091, “Privileged structure based ligands for melanocortin-4 receptors--aliphatic piperazine derivatives” (Bioorg Med Chem Lett, 2006).
# Target: Melanocortin receptor 4 (Homo sapiens, UniProt P32245)
# Assay: Inhibition of [125I]NDP-alpha-MSH binding to human MC4R transfected in HEK293 cells
# Type: cell-based
# In short: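 Competition binding against ¹²⁵I-NDP-α-MSH on HEK293 cells stably expressing human MC4 receptor; affinity taken from inhibition of radioligand binding. Each value is the mean of at least two determinations, with the binding assay's average error given as 15%.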
# Sequence of Melanocortin receptor 4 (P32245 whole entry): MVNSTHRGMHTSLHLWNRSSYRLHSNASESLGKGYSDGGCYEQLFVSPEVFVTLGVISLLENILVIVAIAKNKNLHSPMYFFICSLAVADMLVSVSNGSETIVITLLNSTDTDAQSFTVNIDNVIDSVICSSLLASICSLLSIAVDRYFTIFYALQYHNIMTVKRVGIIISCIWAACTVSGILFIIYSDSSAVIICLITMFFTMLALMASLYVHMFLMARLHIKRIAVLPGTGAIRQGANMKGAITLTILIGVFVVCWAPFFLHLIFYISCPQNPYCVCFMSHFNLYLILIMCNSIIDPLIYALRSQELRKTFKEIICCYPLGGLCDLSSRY
row,Ki,Structure (SMILES)
1,54 nM,CC(C)CC(C1CCCCC1)N1CCN(C(=O)[C@@H](Cc2ccc(Cl)cc2)NC(=O)CC2Cc3ccccc3N2)CC1 (some centres not stated)
2,148 nM,CCN(CC)C(=O)C(C1CCCCC1)N1CCN(C(=O)[C@@H](Cc2ccc(Cl)cc2)NC(=O)CC2Cc3ccccc3N2)CC1 (some centres not stated)
3,26 nM,CS(=O)(=O)NCC(C1CCCCC1)N1CCN(C(=O)[C@@H](Cc2ccc(Cl)cc2)NC(=O)CC2Cc3ccccc3N2)CC1 (some centres not stated)
4,13 nM,CCN(CC)CC(CC1CCCCC1)N1CCN(C(=O)[C@@H](Cc2ccc(Cl)cc2)NC(=O)[C@H]2Cc3ccccc3CN2)CC1 (some centres not stated)
5,35 nM,O=C(CC1Cc2ccccc2N1)N[C@H](Cc1ccc(Cl)cc1)C(=O)N1CCN(C(C2CCCCC2)C2CCCCC2)CC1 (some centres not stated)
6,70 nM,CCN(CC)CC1(N2CCN(C(=O)[C@@H](Cc3ccc(Cl)cc3)NC(=O)[C@H]3Cc4ccccc4CN3)CC2)CCCC1
7,10 nM,O=C(CC1Cc2ccccc2N1)N[C@H](Cc1ccc(Cl)cc1)C(=O)N1CCN(C(CC2CCCCC2)CN2CCOCC2)CC1 (some centres not stated)
8,5 nM,CCN(CC)CC(CC1CCCCC1)N1CCN(C(=O)[C@@H](Cc2ccc(Cl)cc2)NC(=O)CC2Cc3ccccc3N2)CC1 (some centres not stated)
9,20 nM,CCN(CC)CC(c1ccccc1F)N1CCN(C(=O)[C@@H](Cc2ccc(Cl)cc2)NC(=O)[C@H]2Cc3ccccc3CN2)CC1 (some centres not stated)
10,326 nM,O=C(CC1Cc2ccccc2N1)N[C@H](Cc1ccc(Cl)cc1)C(=O)N1CCN(C(CC2CCCCC2)CC2CCCCC2)CC1 (some centres not stated)
11,18 nM,CC(C)CC(CC(C)C)N1CCN(C(=O)[C@@H](Cc2ccc(Cl)cc2)NC(=O)CC2Cc3ccccc3N2)CC1 (some centres not stated)
12,4 nM,CCN(CC)CC(C1CCCC1)N1CCN(C(=O)[C@@H](Cc2ccc(Cl)cc2)NC(=O)[C@H]2Cc3ccccc3CN2)CC1 (some centres not stated)
13,13 nM,CCN(CC)CC(C1CCCCCC1)N1CCN(C(=O)[C@@H](Cc2ccc(Cl)cc2)NC(=O)[C@H]2Cc3ccccc3CN2)CC1 (some centres not stated)
14,4 nM,CCN(CC)CC(C1CCCCC1)N1CCN(C(=O)[C@@H](Cc2ccc(Cl)cc2)NC(=O)[C@H]2Cc3ccccc3CN2)CC1 (some centres not stated)
15,3430 nM,CCN(CC)CC(C)N1CCN(C(=O)[C@@H](Cc2ccc(Cl)cc2)NC(=O)[C@H]2Cc3ccccc3CN2)CC1 (some centres not stated)
16,7 nM,CCN(CC(C1CCCCC1)N1CCN(C(=O)[C@@H](Cc2ccc(Cl)cc2)NC(=O)n2cc3ccccc3c2)CC1)S(C)(=O)=O (some centres not stated)
17,3 nM,CCN(CC)CC(C1CCCCC1)N1CCN(C(=O)[C@@H](Cc2ccc(Cl)cc2)NC(=O)CC2Cc3ccccc3N2)CC1 (stereo in doubt; 28)
18,3 nM,CCN(CC)CC(C1CCCCC1)N1CCN(C(=O)[C@@H](Cc2ccc(Cl)cc2)NC(=O)CC2Cc3ccccc3N2)CC1 (stereo in doubt; 28a)
19,5 nM,CCN(CC)CC(C1CCCCC1)N1CCN(C(=O)[C@@H](Cc2ccc(Cl)cc2)NC(=O)CC2Cc3ccccc3N2)CC1 (stereo in doubt; 28b)
20,3 nM,CCN(CC(C1CCCCC1)N1CCN(C(=O)[C@@H](Cc2ccc(Cl)cc2)NC(=O)CC2Cc3ccccc3N2)CC1)S(C)(=O)=O (stereo in doubt; 34)
21,6 nM,CCN(CC(C1CCCCC1)N1CCN(C(=O)[C@@H](Cc2ccc(Cl)cc2)NC(=O)CC2Cc3ccccc3N2)CC1)S(C)(=O)=O (stereo in doubt; 34a)
22,8 nM,CCN(CC(C1CCCCC1)N1CCN(C(=O)[C@@H](Cc2ccc(Cl)cc2)NC(=O)CC2Cc3ccccc3N2)CC1)C(C)=O (stereo in doubt; 35)
23,2 nM,CCN(CC(C1CCCCC1)N1CCN(C(=O)[C@@H](Cc2ccc(Cl)cc2)NC(=O)CC2Cc3ccccc3N2)CC1)C(C)=O (stereo in doubt; 35a)
24,3 nM,CCN(CC(C1CCCCC1)N1CCN(C(=O)[C@@H](Cc2ccc(Cl)cc2)NC(=O)CC2Cc3ccccc3N2)CC1)C(C)=O (stereo in doubt; 35b)
25,10 nM,O=C(CC1Cc2ccccc2N1)N[C@H](Cc1ccc(Cl)cc1)C(=O)N1CCN(C(CN2C(=O)CCC2=O)C2CCCCC2)CC1 (stereo in doubt; 36)
26,10 nM,O=C(CC1Cc2ccccc2N1)N[C@H](Cc1ccc(Cl)cc1)C(=O)N1CCN(C(CN2C(=O)CCC2=O)C2CCCCC2)CC1 (stereo in doubt; 36a)
27,18 nM,O=C(CC1Cc2ccccc2N1)N[C@H](Cc1ccc(Cl)cc1)C(=O)N1CCN(C(CN2C(=O)CCC2=O)C2CCCCC2)CC1 (stereo in doubt; 36b)
